Reference: ChEMBL document CHEMBL1287785, “Synthesis and in vitro evaluation of novel coumarin-chalcone hybrids as potential anticancer agents” (Bioorg Med Chem Lett, 2010)

Legend:
Assay type in all cases: functional, cell-based; call rule not given here
KB = experiment: Cytotoxicity against human KB cells after 48 hrs by sulforhodamine B assay
Summary of the method: (§1)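 Cells kept below passage 15 in recommended medium with 10% FBS, gentamycin and amphotericin B, 37 °C, 5% CO₂. Seeded at 1 × 10⁴ cells/well overnight, then given serial two-fold dilutions (100 to 1.6) for 48 h, with untreated controls. Fixed in ice-cold 50% TCA, stained with 0.4% SRB in 1% acetic acid, read at 540 nm. IC₅₀ from dose–response curves of % growth inhibition.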

C-33-A = experiment: Cytotoxicity against human C33A cells after 48 hrs by sulforhodamine B assay; summary of the method: as §1
MCF7 = experiment: Cytotoxicity against human MCF7 cells after 48 hrs by sulforhodamine B assay; summary of the method: as §1
A549 = experiment: Cytotoxicity against human A549 cells after 48 hrs by sulforhodamine B assay; summary of the method: as §1
NIH3T3 = experiment: Cytotoxicity against mouse NIH/3T3 cells after 48 hrs by sulforhodamine B assay; summary of the method: as §1
[1] = Homo sapiens, KB, 48 h, read-out: IC50
[2] = Homo sapiens, C-33-A, 48 h, read-out: IC50
[3] = Homo sapiens, MCF7, 48 h, read-out: IC50
[4] = Homo sapiens, A549, 48 h, read-out: IC50
[5] = Mus musculus, NIH3T3, 48 h, read-out: IC50

| SMILES | IC50 (KB; kb) | IC50 (C-33-A; c-33-a) | IC50 (MCF7; mcf7) | IC50 (A549; a549) | IC50 (NIH3T3; nih3t3) | IC50 (KB; [1]) [µM] | IC50 (C-33-A; [2]) [µM] | IC50 (MCF7; [3]) [µM] | IC50 (A549; [4]) [µM] | IC50 (NIH3T3; [5]) [µM] |
| --- | --- | --- | --- | --- | --- | --- | --- | --- | --- | --- |
| CC(=O)c1cc2cc(/C=C/C(=O)c3ccc(Cl)cc3)c3ccccc3c2oc1=O | Not Active | Not Active | Not Active | Not Active | Not Active | – | – | – | – | – |
| COC(=O)c1cc2cc(/C=C/C(=O)c3ccc(Cl)cc3)c3ccccc3c2oc1=O | Not Active | Not Active | Not Active | Not Active | Not Active | – | – | – | – | – |
| CCOC(=O)c1cc2cc(/C=C/C(=O)c3ccccc3)c3ccccc3c2oc1=O | Not Active | Not Active | Not Active | Not Active | Not Active | – | – | – | – | – |
| CCOC(=O)c1cc2cc(/C=C/C(=O)c3ccc(C)cc3)c3ccccc3c2oc1=O | Not Active | Not Active | Not Active | Not Active | Not Active | – | – | – | – | – |
| CCOC(=O)c1cc2cc(/C=C/C(=O)c3ccc(Cl)cc3)c3ccccc3c2oc1=O | Not Active | Not Active | Not Active | Not Active | Not Active | – | – | – | – | – |
| CCC(C)c1cc(C=O)cc2cc(C(=O)OC)c(=O)oc12 (configuration not stated) | – | – | Not Active | Not Active | Not Active | 146 | 88 | – | – | – |
| CCOC(=O)c1cc2cc(C=O)cc(C(C)CC)c2oc1=O (configuration not stated) | – | – | – | – | Not Active | 132 | 64.3 | – | – | – |
| CCC(C)c1cc(/C=C/C(=O)c2ccc(Cl)cc2)cc2cc(C(C)=O)c(=O)oc12 (configuration not stated) | Not Active | Not Active | Not Active | Not Active | Not Active | – | – | – | – | – |
| CCC(C)c1cc(/C=C/C(=O)c2ccccc2)cc2cc(C(=O)OC)c(=O)oc12 (configuration not stated) | – | – | – | – | Not Active | 13.4 | 6.28 | 11.4 | 10.7 | – |
| CCC(C)c1cc(/C=C/C(=O)c2ccc(Cl)cc2)cc2cc(C(=O)OC)c(=O)oc12 (configuration not stated) | – | – | – | – | – | 28.2 | 5.9 | 10.8 | 16.7 | 42.4 |
| CCOC(=O)c1cc2cc(/C=C/C(=O)c3ccccc3)cc(C(C)CC)c2oc1=O (configuration not stated) | – | – | – | – | Not Active | 10.5 | 8.12 | 88.1 | 12.9 | – |
| CCOC(=O)c1cc2cc(/C=C/C(=O)c3ccc(C)cc3)cc(C(C)CC)c2oc1=O (configuration not stated) | – | – | – | – | Not Active | 18 | 3.59 | 81.1 | 32.8 | – |
| CCOC(=O)c1cc2cc(/C=C/C(=O)c3ccc(Cl)cc3)cc(C(C)CC)c2oc1=O (configuration not stated) | – | – | – | – | – | 14.3 | 4.54 | 11.1 | 12.8 | 38.4 |
| CC(=O)c1cc2cc(C=O)c3ccccc3c2oc1=O | – | – | – | Not Active | Not Active | 109 | 72.8 | 147 | – | – |
| CCC(C)c1cc(C=O)cc2cc(C(C)=O)c(=O)oc12 (configuration not stated) | – | – | – | Not Active | Not Active | 176 | 70 | 141 | – | – |
| COC(=O)c1cc2cc(C=O)c3ccccc3c2oc1=O | – | – | – | – | – | 57.9 | 30.1 | 61.7 | 75.7 | 66 |
| CCOC(=O)c1cc2cc(C=O)c3ccccc3c2oc1=O | – | – | – | Not Active | Not Active | 124 | 93.5 | 155 | – | – |
| CC(=O)c1cc2cc(/C=C/C(=O)c3ccccc3)c3ccccc3c2oc1=O | Not Active | Not Active | Not Active | Not Active | Not Active | – | – | – | – | – |
| CC(=O)c1cc2cc(/C=C/C(=O)c3ccc(C)cc3)c3ccccc3c2oc1=O | Not Active | Not Active | Not Active | Not Active | Not Active | – | – | – | – | – |
| COC(=O)c1cc2cc(/C=C/C(=O)c3ccccc3)c3ccccc3c2oc1=O | – | – | – | Not Active | Not Active | 90.8 | 62.4 | 103 | – | – |
| COC(=O)c1cc2cc(/C=C/C(=O)c3ccc(C)cc3)c3ccccc3c2oc1=O | – | – | – | Not Active | Not Active | 70.4 | 52 | 118 | – | – |
| COc1cccc2c1C(=O)c1c(O)c3c(c(O)c1C2=O)C[C@@](O)(C(=O)CO)C[C@@H]3O[C@H]1C[C@H](N)[C@H](O)[C@H](C)O1 [DOXORUBICIN] | – | – | – | – | – | 0.22 | 0.82 | 0.61 | 0.52 | – |
